Reference: ChEMBL document CHEMBL1123566, “Synthesis and cardiac electrophysiological activity of 2- and 3-[(substituted phenyl)alkyl]quinuclidines. Structure-activity relationships” (1987)
“And” between values parts separate entries of the source, which are not always exact repeats. Identical values can stand only once.

Tests used:
Canis familiaris [1] = test: Conduction time was determined by intraduodenal administration of 10 mg/kg (low dose) of compound in anesthetized dogs. Value was reported for experiment 2; assay type: functional, Canis lupus familiaris
Outline: (§1)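 Anesthetized dogs; compound given intraduodenally, generally as two doses, the second a cumulative (high) dose. LV functional refractory period and conduction time measured 15, 30 and 45 min after dosing; heart rate and blood pressure measured during nonpacing intervals. Values are % change from control, given per individual animal. Active if FRP or CT prolonged by ≥12%.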

Canis familiaris [2] = test: Heart rate was determined by intraduodenal administration of two dosages of 30 mg/kg of compound in anesthetized dogs. Value was reported for experiment 1; assay type: functional, Canis lupus familiaris; outline: as §1
Canis familiaris [3] = test: Left ventricular refractory period was determined by intraduodenal administration of 10 mg/kg (low dose) of compound in anesthetized dogs. Value was reported for experiment 2; assay type: functional, Canis lupus familiaris, Cardiac ventricle
Outline: (§2)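 Anesthetized dogs received two intraduodenal doses, the second cumulative (low dose/high dose). Left ventricular FRP and CT were measured 15, 30 and 45 min after dosing. Heart rate and mean blood pressure were taken during nonpacing intervals. Values are percent change from control. The vehicle was 5% dextrose in water/tragacanth. Activity was defined as ≥12% prolongation of FRP or CT.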

Canis familiaris [4] = species on record: Canis familiaris; test: In vitro electrophysiological evaluation in canine cardiac Purkinje fibres reported as % change for action potential duration at 10 uM at 0.1-100 uM concentration range; assay type: functional, Canis lupus familiaris, Purkinje fiber
Outline: (§3)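 Canine cardiac Purkinje fibres, intracellular microelectrode recording, paced at a basic cycle length of 1 s. APD95 and Vmax read simultaneously. Compound: 10 mM stock in deionized water, diluted into Tyrode's solution, tested over the stated concentration range. Each fibre used once as its own control. Result is % change from control, given at 10 µM or as the maximum with its concentration. M = <10% decrease or an increase in Vmax.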

Canis familiaris [5] = test: Left ventricular refractory period was determined by intraduodenal administration of 30 mg/kg (high dose) of compound in anesthetized dogs. Value was reported for experiment 1; assay type: functional, Canis lupus familiaris, Cardiac ventricle; outline: as §2
Canis familiaris [6] = test: Heart rate was determined by intraduodenal administration of two dosages of 30 mg/kg of compound in anesthetized dogs. Value was reported for experiment 2; assay type: functional, Canis lupus familiaris; outline: as §1
Canis familiaris [7] = test: Left ventricular refractory period was determined by intraduodenal administration of 10 mg/kg (low dose) of compound in anesthetized dogs. Value was reported for experiment 1; assay type: functional, Canis lupus familiaris, Cardiac ventricle; outline: as §2
Canis familiaris [8] = test: Conduction time was determined by intraduodenal administration of 30 mg/kg (high dose) of compound in anesthetized dogs. Value was reported for experiment 1; assay type: functional, Canis lupus familiaris; outline: as §1
Canis familiaris [9] = test: Mean arterial blood pressure was determined by intraduodenal administration of two dosages of 30 mg/kg of compound in anesthetized dogs. Value was reported for experiment 1; assay type: functional, Canis lupus familiaris; outline: as §2
Canis familiaris [10] = species on record: Canis familiaris; test: In vitro electrophysiological evaluation in canine cardiac Purkinje fibres reported as maximum percent change Vmax concentration range of 0.1-100 uM; Minimal (<10% decrease or increase in V max).; assay type: functional; settings: Canis lupus familiaris; Purkinje fiber; outline: as §3
Canis familiaris [11] = species on record: Canis familiaris; test: In vitro electrophysiological evaluation in canine cardiac occurred is 100 uM; assay type: functional; settings: Canis lupus familiaris; Heart
Canis familiaris [12] = test: Heart rate was determined by intraduodenal administration of two dosages of 10 mg/kg of compound in anesthetized dogs. Value was reported for experiment 1; assay type: functional, Canis lupus familiaris; outline: as §1
Canis familiaris [13] = test: Mean arterial blood pressure was determined by intraduodenal administration of two dosages of 10 mg/kg of compound in anesthetized dogs. Value was reported for experiment 2; assay type: functional, Canis lupus familiaris; outline: as §2
Canis familiaris [14] = species on record: Canis familiaris; test: (§4) In vitro electrophysiological activity in canine cardiac occurred is 10 uM; assay type: functional, Canis lupus familiaris, Heart
Canis familiaris [15] = species on record: Canis familiaris; test: In vitro electrophysiological evaluation in canine cardiac ventricular muscle reported as maximum % change for functional refractory period (FRP) at 0.1-100 uM concentration range; concentration at which it occurred is 100 uM; design: species or system Canis lupus familiaris, Muscle tissue
Outline: (§5)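 Canine right ventricle and papillary muscle strips in oxygenated Tyrode's solution, fitted with stimulating and recording electrodes. The extra-stimulus conduction-interval method was adapted for in vitro use. FRP and CT were read from a conduction-interval curve before and after various compound concentrations, and expressed as percent change from control. Compounds were taken from 10 mM deionized-water stock into Tyrode's. Each strip was used once as its own control.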

Canis familiaris [16] = test: Conduction time was determined by intraduodenal administration of 10 mg/kg (low dose) of compound in anesthetized dogs. Value was reported for experiment 1; assay type: functional, Canis lupus familiaris; outline: as §1
Canis familiaris [17] = species on record: Canis familiaris; test: In vitro electrophysiological evaluation in canine cardiac Purkinje fibres reported as % change for action potential duration at a concentration of 10 uM; assay type: functional, Canis lupus familiaris, Purkinje fiber; outline: as §3
Canis familiaris [18] = test: Mean arterial blood pressure was determined by intraduodenal administration of two dosages of 10 mg/kg of compound in anesthetized dogs. Value was reported for experiment 1; assay type: functional, Canis lupus familiaris; outline: as §2
Canis familiaris [19] = test: Heart rate was determined by intraduodenal administration of two dosages of 10 mg/kg of compound in anesthetized dogs. Value was reported for experiment 2; assay type: functional, Canis lupus familiaris; outline: as §1
Canis familiaris [20] = species on record: Canis familiaris; test: as §4; assay type: functional, Canis lupus familiaris, Heart; remark: listed apart in the source
Canis familiaris [21] = species on record: Canis familiaris; test: In vitro electrophysiological evaluation in canine cardiac Purkinje fibres reported as percent change Vmax at 10 uM at concentration range of 1-100 uM.; assay type: functional; settings: Canis lupus familiaris, Purkinje fiber; outline: as §3
Canis familiaris [22] = test: Conduction time was determined by intraduodenal administration of 30 mg/kg (high dose) of compound in anesthetized dogs. Value was reported for experiment 2; assay type: functional, Canis lupus familiaris; outline: as §1
Canis familiaris [23] = test: Left ventricular refractory period was determined by intraduodenal administration of 30 mg/kg (high dose) of compound in anesthetized dogs. Value was reported for experiment 2; assay type: functional, Canis lupus familiaris, Cardiac ventricle; outline: as §2
Canis familiaris [24] = species on record: Canis familiaris; test: In vitro electrophysiological evaluation in canine cardiac ventricular muscle reported as maximum % change for conduction time(CT) at 0.1-100 uM concentration range; Minimal (<10% decrease or increase in CT).; assay type: functional, Canis lupus familiaris, Muscle tissue; outline: as §5
Canis familiaris [25] = species on record: Canis familiaris; test: In vitro electrophysiological evaluation in canine cardiac Purkinje fibres reported as percent change Vmax at 10 uM at concentration range of 0.1-100 uM; Minimal (<10% decrease or increase in V max).; assay type: functional, organism-based; settings: Canis lupus familiaris, Purkinje fiber; outline: as §3
Canis familiaris [26] = species on record: Canis familiaris; test: In vitro electrophysiological evaluation in canine cardiac ventricular muscle reported as % change for the functional refractory period (FRP) at 10 uM at concentration range of 0.1-100 uM; design: species or system Canis lupus familiaris, Muscle tissue; outline: as §5
Canis familiaris [27] = test: Mean arterial blood pressure was determined by intraduodenal administration of two dosages of 30 mg/kg of compound in anesthetized dogs. Value was reported for experiment 2; assay type: functional, Canis lupus familiaris; outline: as §2
Canis familiaris [28] = species on record: Canis familiaris; test: In vitro electrophysiological evaluation in canine cardiac ventricular muscle reported as % change for conduction time(CT) at 10 uM at 0.1-100 uM concentration range; Minimal (<10% decrease or increase in CT).; assay type: functional, Canis lupus familiaris, Muscle tissue

SMILES: CC(=O)C(CC1C(=O)C2CCN1CC2)C(=O)c1ccc([N+](=O)[O-])cc1.Cl (stereo not drawn)
- CT (Canis familiaris [1]): 9%
- HR (Canis familiaris [2]): -14%
- LV FRP (Canis familiaris [3]): 16%
- APD95 (Canis familiaris [4]): 29%
- LV FRP (Canis familiaris [5]): 13%
- HR (Canis familiaris [6]): -32%
- LV FRP (Canis familiaris [7]): 9%
- CT (Canis familiaris [8]): -3%
- Mean blood pressure (Canis familiaris [9]): 12%
- Vmax (Canis familiaris [10]): < 10%
- Vmax (Canis familiaris [11]): -24%
- HR (Canis familiaris [12]): -11%
- Mean blood pressure (Canis familiaris [13]): -39%
- APD95 (Canis familiaris [14]): 28%
- FRP (Canis familiaris [15]): 23% and 30%
- CT (Canis familiaris [16]): -3%
- APD95 (Canis familiaris [17]): 28%
- Mean blood pressure (Canis familiaris [18]): 10%
- HR (Canis familiaris [19]): -36%
- APD95 (Canis familiaris [20]): 29%
- Vmax (Canis familiaris [21]): -18%
- CT (Canis familiaris [22]): 11%
- LV FRP (Canis familiaris [23]): 22%
- CT (Canis familiaris [24]): <10%
- Vmax (Canis familiaris [25]): < 10%
- FRP (Canis familiaris [26]): 21% and 28%
- Mean blood pressure (Canis familiaris [27]): -30%
- CT (Canis familiaris [28]): <10%
